Records with an inconclusive call do not appear.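 The calls were made as follows, unless noted: active = viability increase at or above a cutoff of the median across tested compounds plus 3 SD (cut at about 8.5% in these data, passing the limit was not always enough); inconclusive = some gains above the cutoff, reason not given; inactive = the rest.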
Legend:
[1] = S. cerevisiae growth inhibition in permissive medium (OD615), pilot counter-assay for S. cerevisiae lifespan shortening project, permissive growth control (AID 705;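 active = growth inhibition above 25% in both replicates, a cutoff set 3 SD above the mean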); details: OD615, 24 h, at 10 µM, hits give high values
Method in brief: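 Test system: Saccharomyces cerevisiae strain carrying genetically modified DeaD replicative-lifespan system; buffer or medium: SC raffinose/galactose permissive medium; dosing: one dose 10 µM, DMSO 0.25% final; times: 24 h exposure, 30 °C; measured by: OD at 615 nm; read-out basis: growth inhibition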

[2] = S. cerevisiae growth inhibition in restrictive medium, OD615, pilot screen, restrictive growth control, yeast lifespan reduction project (AID 706;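 active = growth inhibition above a set limit, 3 SD over mean compound inhibition, in both replicates, cut at about 43% in these data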;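 also: modified DeaD lifespan yeast strain shifted to restrictive glucose medium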); details: OD615, 48 h, at 10 µM, hits give high values
Method in brief: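 material = engineered S. cerevisiae DeaD strain | buffer or medium = glucose-based CSMM-D restrictive medium | dosing = one concentration, 10 µM final, 0.25% DMSO | schedule = 4 h pre-growth plus 48 h compound exposure, 30 °C | detection = OD615 absorbance reading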

[3] = doxorubicin toxicity protection in MRP-1 cells – H69AR cells, CellTiter-Glo, duplicate, MRP-1 activator project, pilot screen (AID 807); details: H69AR viability with doxorubicin, CellTiter-Glo luminescence; at 10 µM; hits give high values;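 also: compound pretreatment 18-22 h then 72 h combined with doxorubicin; 0% = doxorubicin alone and 100% = vehicle without doxorubicin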
[4] = viability of HCT116 without oncogenic beta-catenin – human colon tumor cells, pilot screen (AID 823;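 active = cell viability at or below a set limit in both duplicate runs, the limit being the all-compound median minus 4 SD, cut at about 23% in these data, passing the limit was not always enough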;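 also: 0% = wells killed by 20 µM Hyamine and 100% = untreated DMSO cell wells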); details: HCT116 beta-catenin knockout viability, CellTiter-Glo, 60 h; at 10 µM; hits give low values
[5] = viability of PTEN-null HCT116 cells – cell-based, HCT116 clonal line, CellTiter-Glo, pilot screen (AID 824;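 active = viability at or below 27.92% in each of two runs, the all-compound median minus 4 SD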;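 also: 0% = 20 µM Hyamine control and 100% = vehicle cell control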); details: HCT116 PTEN-deleted viability, 60 h, at 10 µM, hits give low values
[6] = RAM pathway blockade in budding yeast – dse1pr::URA3 reporter, 5-FOA selection, pilot screen (AID 869;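 active = inhibition over a set limit, the all-compound mean plus 3 SD, in both replicate runs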;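 also: 0% = DMSO wells with no growth and 100% = 10 µM 1-NA-PP1 with full growth; RAM network block rescues cells from 5-FOA so hits raise OD615 growth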); details: S. cerevisiae dse1pr::URA3 5-FOA growth, OD615, 2 d; at 10 µM; hits give high values; strain carries analog-sensitive mutant Cbk1 kinase
[7] = RAM signaling pathway blockade in yeast – S. cerevisiae, Pdr1DBD-CYC8 efflux-inhibited sensitized strain, primary screen (AID 1298;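 active = RAM network inhibition above 8.4% in each of two replicates, 3 SD over the compound average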;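 also: 0% = DMSO untreated cells without growth and 100% = 10 µM 1-NA-PP1 full growth; higher means more yeast growth rescued from 5-FOA killing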); details: S. cerevisiae cbk1-as DSE1-URA3 strain, 5-FOA growth OD615, 2 d; at 50 µM; hits give high values

CS(=O)(=O)N(CC(=O)NCc1ccco1)c1cc(C(F)(F)F)ccc1Cl
inactive: growth inhibition [1] 0.43% | growth inhibition [2] -4.23% | viability increase [3] -3.09% | viability [4] 99% | viability [5] 92.8% | inhibition [6] 0.68% | RAM network inhibition [7] 2.65%

COc1ccc(Nc2ncnc3c2oc2ccccc23)cc1
inactive: growth inhibition [1] -9.29% | growth inhibition [2] 16.5% | viability increase [3] -2.52% | viability [4] 92.5% | viability [5] 92% | inhibition [6] -0.035% | RAM network inhibition [7] 4.44%

COc1ccc(C(=O)Nc2cccc(C(C)=O)c2)cc1S(=O)(=O)N1CCOCC1
inactive: growth inhibition [1] -23.9% | growth inhibition [2] -18.5% | viability increase [3] -1.76% | viability [4] 92% | viability [5] 96% | inhibition [6] 2.08% | RAM network inhibition [7] 2.08%

COc1ccc(CSc2nncn2N)cc1Br
inactive: growth inhibition [1] 8.95% | growth inhibition [2] 5.08% | viability increase [3] -2.01% | viability [4] 101% | viability [5] 90.8% | inhibition [6] 1.08% | RAM network inhibition [7] 0.88%

COc1ccc2c(Cl)c(-c3nnc(SCC(N)=O)n3C)sc2c1
inactive: growth inhibition [1] -2.31% | growth inhibition [2] 11.7% | viability increase [3] -2.99% | viability [4] 106% | viability [5] 94% | inhibition [6] 1.43% | RAM network inhibition [7] 0.69%

CCCCNC(=O)CS(=O)Cc1nc(-c2ccc(C)cc2)oc1C (configuration not stated)
inactive: growth inhibition [1] -7.66% | growth inhibition [2] 0.83% | viability increase [3] -2.08% | viability [4] 87.4% | viability [5] 88.5% | inhibition [6] -0.365% | RAM network inhibition [7] 2.19%

CCc1ccccc1NC(=O)c1cc2sccc2n1C
inactive: growth inhibition [1] -8.19% | growth inhibition [2] 0.86% | viability increase [3] 1.11% | viability [4] 90.4% | viability [5] 80.3% | inhibition [6] 0.28% | RAM network inhibition [7] 4.98%

CCCCOc1cccc(C2(C(=O)O)CCCC2)c1
inactive: growth inhibition [1] -6.28% | growth inhibition [2] 4.47% | viability increase [3] -1.49% | viability [4] 99% | viability [5] 94.5% | inhibition [6] 1.21% | RAM network inhibition [7] 4.01%

CC(C)COC(=O)C1C2C=CC3(CN(C4CCCC4)C(=O)C13)O2 (configuration not stated)
inactive: growth inhibition [1] -14.1% | growth inhibition [2] -0.515% | viability increase [3] -1.25% | viability [4] 107% | viability [5] 92.8% | inhibition [6] 2.07% | RAM network inhibition [7] 2.04%

COc1ccc(CN2C(=O)CCC2(C)C(=O)NC2CCCC2)c(OC)c1 (configuration not stated)
inactive: growth inhibition [1] -5.04% | growth inhibition [2] -4.46% | viability increase [3] 0.91% | viability [4] 105% | viability [5] 101% | inhibition [6] 0.71% | RAM network inhibition [7] 2.04%

CC(C)c1ccc(N(CC(=O)O)S(=O)(=O)c2cccnc2)cc1
inactive: growth inhibition [1] -2% | growth inhibition [2] 8.54% | viability increase [3] -1.28% | viability [4] 93.3% | viability [5] 98.7% | inhibition [6] -0.135% | RAM network inhibition [7] -1.88%

COc1ccc(-n2c(Cc3cc(=O)[nH]c(=O)[nH]3)nnc2SCC(=O)Nc2ccccc2)cc1
inactive: growth inhibition [1] 5.82% | growth inhibition [2] 3.9% | viability increase [3] 0.25% | viability [4] 105% | viability [5] 98.7% | inhibition [6] 0.48% | RAM network inhibition [7] 2.13%

COc1ccc(Cl)cc1NC(=O)CSc1nnc(Cn2c(=O)sc3ccccc32)n1C
inactive: growth inhibition [1] -8.82% | growth inhibition [2] -14.1% | viability increase [3] -2.64% | viability [4] 96.6% | viability [5] 95.6% | inhibition [6] 4.87% | RAM network inhibition [7] 7.45%

CCOC(=O)c1nc2ccccc2s1
inactive: growth inhibition [1] -4.63% | growth inhibition [2] -15.7% | viability increase [3] -2.72% | viability [4] 99.2% | viability [5] 97.4% | inhibition [6] 1.02% | RAM network inhibition [7] 1.61%

Cc1ccc(C(=O)NCc2ccc(Cl)c(Cl)c2)o1
inactive: growth inhibition [1] -3.73% | growth inhibition [2] 4.06% | viability increase [3] 0.03% | viability [4] 98% | viability [5] 98.5% | inhibition [6] 0.67% | RAM network inhibition [7] 1.28%

CCOC(=O)N1CCC(NC(=O)c2csc3c2CCCC3)CC1
inactive: growth inhibition [1] -3.1% | growth inhibition [2] -14.7% | viability increase [3] -2.82% | viability [4] 95.2% | viability [5] 93.6% | inhibition [6] 1.29% | RAM network inhibition [7] 3.9%

CNC(=O)CN1C(=O)c2ccccc2S1(=O)=O
inactive: growth inhibition [1] -5.12% | growth inhibition [2] 1.27% | viability increase [3] -0.6% | viability [4] 101% | viability [5] 98.9% | inhibition [6] 2.51% | RAM network inhibition [7] 2.32%

COc1ccc(-c2cn3c(C)c(C(=O)Nc4ccncc4)sc3n2)cc1
inactive: growth inhibition [1] -4.55% | growth inhibition [2] -15.3% | viability increase [3] -3.37% | viability [4] 102% | viability [5] 90.1% | inhibition [6] 3.6% | RAM network inhibition [7] 5.99%

CC(C)NC(=O)c1ccc(CS(=O)(=O)c2ccc(Br)cc2)o1
inactive: growth inhibition [1] 4.63% | growth inhibition [2] 3.97% | viability increase [3] -1.73% | viability [4] 87.1% | viability [5] 95.1% | inhibition [6] 1.95% | RAM network inhibition [7] 4.82%

COc1cc2c(cc1OC)CN(C(=O)C(C)(C)C)CC2
inactive: growth inhibition [1] -8.97% | growth inhibition [2] -7.4% | viability increase [3] 0.45% | viability [4] 105% | viability [5] 96.7% | inhibition [6] -0.13% | RAM network inhibition [7] -0.98%

O=C(CSc1nc2c(c(=O)n1-c1ccc(Cl)cc1)SCC2)NCc1ccco1
inactive: growth inhibition [1] -4.73% | growth inhibition [2] -0.115% | viability increase [3] -4.49% | viability [4] 86.2% | viability [5] 89% | inhibition [6] 0.225% | RAM network inhibition [7] 4.2%

Cc1ccccc1C(=O)OCn1nnc2ccccc2c1=O
inactive: growth inhibition [1] -1.86% | growth inhibition [2] -19.1% | viability increase [3] -2.87% | viability [4] 88.9% | viability [5] 93.2% | inhibition [6] 1.44% | RAM network inhibition [7] 2.2%

O=C(C1CC1)N1CCCN(C(=O)C2CC2)CC1
inactive: growth inhibition [1] 2.42% | growth inhibition [2] -1.38% | viability increase [3] -1.86% | viability [4] 98.8% | viability [5] 97.1% | inhibition [6] 2.03% | RAM network inhibition [7] 4.69%

CCCCNc1ncnc2c1cnn2-c1ccc(C)cc1C
inactive: growth inhibition [1] 6.55% | growth inhibition [2] 9.48% | viability increase [3] -3.72% | viability [4] 92.8% | viability [5] 89.2% | inhibition [6] -0.12% | RAM network inhibition [7] 0.27%

CCOc1ccc(-n2c(Cc3cc(=O)[nH]c(=O)[nH]3)nnc2SCC(=O)NC2CCCC2)cc1
inactive: growth inhibition [1] -1.49% | growth inhibition [2] 4.62% | viability increase [3] -0.16% | viability [4] 101% | viability [5] 100% | inhibition [6] -1.29% | RAM network inhibition [7] -0.37%

O=C(Nc1ccc(Br)cc1F)c1ccc2c(c1)N(Cc1ccccc1)C(=O)CS2=O (configuration not stated)
inactive: growth inhibition [1] -7.48% | growth inhibition [2] 1.12% | viability increase [3] -0.49% | viability [4] 81.1% | viability [5] 67.8% | inhibition [6] 2.64% | RAM network inhibition [7] 2.84%

CCOC(=O)Cn1c(=O)oc2cc(S(=O)(=O)N3CCC(N4CCCCC4)CC3)ccc21
inactive: growth inhibition [1] -7.51% | growth inhibition [2] -9.77% | viability increase [3] 0.75% | viability [4] 101% | viability [5] 105% | inhibition [6] 1.06% | RAM network inhibition [7] 0.21%

O=C(NC1CCCCC1)N1CCCc2ccccc21
inactive: growth inhibition [1] 2.93% | growth inhibition [2] -1.39% | viability increase [3] -4.89% | viability [4] 86.1% | viability [5] 84% | inhibition [6] 0.345% | RAM network inhibition [7] -1.17%

CCOC(=O)CN1CC23C=CC(O2)C(C(=O)N2CCN(c4ccc(F)cc4)CC2)C3C1=O (configuration not stated)
inactive: growth inhibition [1] 7.71% | growth inhibition [2] 5.64% | viability increase [3] -2.12% | viability [4] 86.7% | viability [5] 93.2% | inhibition [6] 1.45% | RAM network inhibition [7] -0.56%

CCn1c(C(C)NC(=O)Cc2ccccc2)nc2ccccc21 (configuration not stated)
inactive: growth inhibition [1] -12.2% | growth inhibition [2] -17.6% | viability increase [3] -1.21% | viability [4] 99.6% | viability [5] 96% | inhibition [6] 1.83% | RAM network inhibition [7] 4.91%

Cc1nnc(SCCn2c(N3CCN(c4ccccc4)CC3)nc3c2c(=O)n(C)c(=O)n3C)s1
inactive: growth inhibition [1] -8.87% | growth inhibition [2] -18.3% | viability increase [3] -1.99% | viability [4] 104% | viability [5] 102% | inhibition [6] 1.23% | RAM network inhibition [7] 2.19%

CCN1CCN(Cc2nc3c(c(=O)n(C)c(=O)n3C)n2Cc2ccc(Cl)cc2Cl)CC1
inactive: growth inhibition [1] -9.72% | growth inhibition [2] -16.2% | viability increase [3] -3.62% | viability [4] 99.1% | viability [5] 98.8% | inhibition [6] 0.615% | RAM network inhibition [7] 1.52%

CN(C)Cc1c(O)ccc2occ(C(O)c3ccccc3)c12 (configuration not stated)
inactive: growth inhibition [1] -13.2% | growth inhibition [2] -4.58% | viability increase [3] -3.71% | viability [4] 77.2% | viability [5] 82.5% | inhibition [6] 1.07% | RAM network inhibition [7] 4.33%

Cn1c(=O)oc2cc(S(=O)(=O)N3CCCC(C(=O)N4CCn5c4nc4ccccc45)C3)ccc21 (configuration not stated)
inactive: growth inhibition [1] -8.03% | growth inhibition [2] -7.74% | viability increase [3] -1.54% | viability [4] 77.7% | viability [5] 76.2% | inhibition [6] 0.695% | RAM network inhibition [7] 1.49%

O=C(c1ccc(S(=O)(=O)N2CCCC2)cc1)N1CCCc2ccccc21
inactive: growth inhibition [1] -17.6% | growth inhibition [2] -13.7% | viability increase [3] -4.87% | viability [4] 95.1% | viability [5] 92.4% | inhibition [6] 0.11% | RAM network inhibition [7] 1.2%

Cn1c(Cn2c(=O)sc3ccccc32)nnc1SCC(=O)NCc1ccccc1
inactive: growth inhibition [1] -10.1% | growth inhibition [2] -7.48% | viability increase [3] -0.73% | viability [4] 99% | viability [5] 102% | inhibition [6] 3.87% | RAM network inhibition [7] 4.44%

Source: PubChem BioAssay
